The nature of the data set: Toxicity liver stage against HepG2, at 10uM. As to conditions: human, HepG2-A16-CD81EGFP cells; read-out: INHIBITION
It counts as cell-based. Details: test concentration 10 uM, cell line HepG2-A16-CD81EGFP. In short, it runs like this: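 Uninfected HepG2-A16-CD81EGFP cells, 3 × 10^3 per well, 1536-well, plated on prespotted compound at 10 μM final, parasite-free screening media added to match infected plates; puromycin 10 μM positive, DMSO 0.5% negative; run in parallel with 48 h PbLuc assay at 37 °C, 5% CO2; viability by CellTiter-Glo luminescence, normalized to controls.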
`Cc1cc(CN(C)C(=O)c2ccc(Cl)c(S(C)(=O)=O)c2)no1`: the cytotoxicity at 10 µM was -2.77%.

Take `Cc1ccc2c(c1)C(NC(=O)C1CCN(S(C)(=O)=O)CC1)CC(C)(C)O2` (configuration not stated): the cytotoxicity at 10 µM was found to be 2.22%.

As for `CC(NC(=O)CNCCn1cccn1)c1ccc2c(c1)OCCO2` (configuration not stated), the cytotoxicity at 10 µM was -13%.

As for `CC1CCCCN1CCN(C)C(=O)c1cc(CN2CCC(O)CC2)on1` (configuration not stated), the cytotoxicity at 10 µM was 1.14%.

Take `O=C(c1ccc(S(=O)(=O)NCCc2ccccn2)cc1)N1CCCC1`: the cytotoxicity at 10 µM was 13.2%. To `Cc1cc(C(=O)Cn2cnnc2[S+](C)[O-])cc(C)c1F` (configuration not stated) belongs 4.31%.

On to `O=C(NC1CCN(CC2CC2)C1)c1ccc(C(=O)c2cc[nH]c2)cc1` (configuration not stated), for which the cytotoxicity at 10 µM was -6.14%. `Cc1cccc(CN2CCc3c(CNC(=O)CC#N)nn(C)c3C2)n1`: the cytotoxicity at 10 µM was 4.89%. Take `CCCC(=O)N1CCC(Nc2ncc(Br)cn2)CC1`: the cytotoxicity at 10 µM is -8.69%. `CCOC(=O)CSc1nnc([C@@H](N)C(C)C)o1`: the cytotoxicity at 10 µM came out at 0.979%.

With `CN(Cc1ccco1)[C@@H]1CN(C(=O)C2CCOCC2)C[C@@H]2CCCO[C@@H]21`, the cytotoxicity at 10 µM was determined as 3.48%. For the compound `Cc1nc(C)n(CC2CCCN(CC(=O)N3CCCC3)C2)n1` (configuration not stated), the cytotoxicity at 10 µM was -8.31%.

Take `O=C(CCn1ccc2ccc(Br)cc21)/N=c1\[nH]nc(C2CCCO2)s1` (configuration not stated): the cytotoxicity at 10 µM was -9.46%. For the compound `Cc1noc(CCNC(=O)NCc2ccc(N3CCCCC3)cc2)n1`, the cytotoxicity at 10 µM was found to be 9.47%. The value for `COc1ncc(C)cc1NC(=O)CCc1ccccn1` was -9.58%. Turning to `CCOC(=O)Cn1c(=O)[nH]c2cn(-c3ccccc3)c(=O)n21`, the cytotoxicity at 10 µM was determined as 0.379%.

Turning to `CN(C)CCNCCC(c1ccccc1)C1CCOC(C)(C)C1` (configuration not stated), the cytotoxicity at 10 µM was -5.67%. Regarding `N#Cc1ccc(NCc2cccc(OCC3CCCO3)c2)nc1` (configuration not stated), the cytotoxicity at 10 µM was found to be 1.25%.

Consider `COc1ccc(CN(Cc2cc(C)no2)C2CC2)cc1`, for which the cytotoxicity at 10 µM is -3.71%. In the case of `Cc1ccc(CN(C(=O)C(C)NC(N)=O)C2CC2)cc1C` (configuration not stated), the cytotoxicity at 10 µM was determined as 7.47%. To `O=S(=O)(NC1=NCN(CCc2cccs2)CN1)c1ccccc1` belongs -3.32%. To `CC(C)c1cncnc1-c1cc(F)cc2c1OC(CN)C2` (configuration not stated) belongs -4.02%. With `Cc1noc(CNc2ccc(OC(F)F)cc2OC(F)F)n1`, the cytotoxicity at 10 µM came to 1.85%. Consider `Cc1ccc(C(NC(=O)Cn2cc(C3CC3)nn2)C2CC2)cc1` (configuration not stated), for which the cytotoxicity at 10 µM is -5.36%. To `N#Cc1cccc(C(=O)N2CC[C@H]3[C@H]2CCN3CC2CCOCC2)c1` belongs -77%.

Take `CN1CCN(Cc2ccncc2)C(=O)C12CCN(c1nccs1)CC2`: the cytotoxicity at 10 µM was -2.82%. As for `CCOCc1nnc(NCc2cccc(C)c2)o1`, the cytotoxicity at 10 µM came out at 16.3%.

Consider `Cc1ccc(-n2nc(C)c3c2NC(=O)CC3c2cnc(N)s2)cc1` (configuration not stated), for which the cytotoxicity at 10 µM is 5.56%. As for `CC(Cc1ccco1)NC(=O)Nc1ccc(N2CCOCC2)nc1` (configuration not stated), the cytotoxicity at 10 µM worked out at 0.813%. Turning to `O=C(NCC(Cc1cccc(F)c1)N1CCCC1=O)c1ccc[nH]c1=O` (configuration not stated), the cytotoxicity at 10 µM is -2.42%.

Regarding `CC(=O)N1CCC[C@H]1C(=O)N(C)CCCOc1ccccc1`, the cytotoxicity at 10 µM is -1.18%. To `CCc1nc(-c2noc3ccc(C(=O)NCCN(C)C)cc23)co1` belongs -150%; to `CC(C)(C)c1nc(NS(=O)(=O)c2ccccc2F)no1`, -1.45%; to `CCC[C@@H]1CN(C(=O)c2ccccc2-c2ccccc2)C[C@H]1N(C)C`, 2.16%. Regarding `O=C(Nc1ccccn1)N(CCO)Cc1ccccc1Br`, the cytotoxicity at 10 µM was -14.4%. For `Cn1cc(C2CC(=O)NC23CCN(Cc2cccc(F)c2)CC3)cn1` (configuration not stated), the cytotoxicity at 10 µM was found to be 7.13%. As to `Cc1cc(NC(=O)NCC(O)c2ccc(Cl)cc2Cl)n(C)n1` (configuration not stated), the cytotoxicity at 10 µM is -5.38%.

Consider `CCN1CCN(c2ccc(CNC(=O)c3c(C)noc3C)cn2)CC1`, for which the cytotoxicity at 10 µM worked out at 0.265%. The value for `Cc1cc(NCC2CCN(c3ccccc3)C2)n2ncnc2n1` (configuration not stated) was 67%; that for `NC1CCc2nc(-c3ccncc3)nc(Nc3cccc(F)c3)c2C1` (configuration not stated) was 26.4%. To `O=C(Nc1cccc(N2CCN(CC3CC3)CC2)c1)C1CCCO1` (configuration not stated) belongs -1.23%; to `O=C(c1ccc2[nH]ccc2c1)N1Cc2nc(CN3CCCC3)oc2C1`, 6.98%. The value for `O=S(=O)(C1CC1)N1Cc2nccn2CC(Cn2cncn2)C1` (configuration not stated) was 1.02%; that for `CN1CC[C@@H]2[C@@H]1CCN2Cc1ccc2c(c1)OCO2` was 3.11%; that for `CC(C)CS(=O)(=O)CC(=O)NC(C)(C)c1cccc(F)c1` was -1.12%. As to `Cc1csc(C2CCCCN2C(=O)CCCn2cccn2)n1` (configuration not stated), the cytotoxicity at 10 µM is -0.89%. Regarding `Cc1nc2c(C(=O)N[C@H]3C[C@H]4CN(C)CCN4C3)cccc2[nH]1`, the cytotoxicity at 10 µM was -7.98%. To `O=C(NCc1nnc2n1CCCCC2)N1CCc2ccccc2C1` belongs 4.66%. As for `COCC(=O)NCc1cc(=O)n2c(n1)CN(CC1CCOC1)CCC2` (configuration not stated), the cytotoxicity at 10 µM came out at 1.47%. The value for `Cc1nc(CN2CCCC(CCc3ccc(F)cc3F)C2)c[nH]1` (configuration not stated) was -9.67%; that for `COC(=O)c1ccc(C(=O)NS(=O)(=O)c2cncc(Br)c2)cc1` was 9.95%; that for `OCC1(O)CCN(c2ccnc3c(C(F)(F)F)cccc23)CC1` was -14.8%. `CCC(O)CN1CCN(C(=O)Cc2ccc(OC)cc2OC)CC1` (configuration not stated): the cytotoxicity at 10 µM was -23.8%. To `CCc1ncncc1C(=O)N1CCN(Cc2ccsc2)CC1` belongs 0.956%; to `COCC(=O)N1CCCC1c1cccc(Nc2ncc(C)s2)n1` (configuration not stated), -17%; to `CCOc1ncccc1C(=O)N1CCCC(n2nc(C)nc2C)C1` (configuration not stated), -8.47%. To `CCc1noc(C2CCCCN2C(=O)c2nnc3ccccc3n2)n1` (configuration not stated) belongs 0.795%. The value for `CNc1cc(C)nc(NCc2cc(C)cc3c(C)c(C)[nH]c23)n1` was -29%; that for `CCCn1nc2c(cc1=O)CN(c1ncnc3sccc13)CC2` was 49.4%; that for `Cc1cc(NC2CCN(Cc3ccccn3)CC2)n2nc(C)c(C)c2n1` was 0.951%. As for `Cc1nc(C2CCCN2CC(=O)NCCOc2ccccc2)no1` (configuration not stated), the cytotoxicity at 10 µM was -6.54%. On to `CCn1c(CN(C)C)nnc1C1CCN(Cc2ccc(Cl)cc2)CC1`, for which the cytotoxicity at 10 µM was 1.77%. To `Cc1c(C2CC2)n[nH]c1NC(=O)C1CCCN(C(=O)NCC(C)C)C1` (configuration not stated) belongs 13.9%; to `CC(C)CCn1cc(C(C(=O)O)N2CCC(c3ccncc3)CC2)cn1` (configuration not stated), 3.34%.

For `CNC(=O)Cc1csc(NC(=O)C2CSCCC(=O)N2)n1` (configuration not stated), the cytotoxicity at 10 µM was -4.94%. As for `Cc1nc(CN(C)C2CCN(CCc3ccccn3)C2)no1` (configuration not stated), the cytotoxicity at 10 µM was -3.85%. To `c1ccc(CCN2CCc3c(ncn3C3CC3)C2)nc1` belongs -1.43%; to `c1cc2cc[nH]c2c(CC2CN(Cc3cncs3)C2)n1`, -0.54%; to `CC(C)c1nn(C)c(N(C)C)c1CNCc1ccc(N(C)C)nc1`, -8.42%. For the compound `CS(=O)(=O)N1CCN(c2ccnc(N3CCCC3)n2)CC1`, the cytotoxicity at 10 µM was -1.26%.

As for `Cc1nc(S(=O)(=O)CCn2cccn2)n(CC2CCCO2)c1C` (configuration not stated), the cytotoxicity at 10 µM was -4.34%. For `COc1cc(C2(C(=O)N3CCCC(n4cncn4)C3)CC2)ccc1C` (configuration not stated), the cytotoxicity at 10 µM is -6.16%. `Cc1ncsc1C(=O)NCc1cc2n(n1)CCN(C(=O)N(C)C)C2`: the cytotoxicity at 10 µM was -5.62%. Take `COCCOc1ccccc1CNCC1COC2(CCCC2)O1` (configuration not stated): the cytotoxicity at 10 µM was -143%. The value for `FC(F)(F)COCCN1CCc2cncnc2C1` was -2.67%; that for `COC(C)c1noc(CN(C)c2ncc(Br)cn2)n1` (configuration not stated) was -1.26%. For the compound `CN(Cc1cccs1)C(=O)CN1CCCCC1Cn1cncn1` (configuration not stated), the cytotoxicity at 10 µM worked out at 8.97%.

Consider `O=C(NCCN1CCCCCC1=O)NCc1ccc(Cl)s1`, for which the cytotoxicity at 10 µM was -1.08%. To `COC(=O)c1cccc(CN(C)C(C)c2ccccn2)c1` (configuration not stated) belongs 5.85%; to `Cc1ncc(CNC2CCc3nc(C(C)C)nn3C2)s1` (configuration not stated), 3.97%. For `CN(C)CCNC(=O)c1ccc2c(-c3nccs3)noc2c1`, the cytotoxicity at 10 µM is 9.28%. `CCc1ccc(CN(C)Cc2nc(COc3ccccc3)no2)nc1`: the cytotoxicity at 10 µM worked out at 6.58%.

Take `C[C@@H]1CN(S(=O)(=O)N2CCCCCC2)C[C@@]1(O)C1CCC1`: the cytotoxicity at 10 µM is 17.6%. With `Nc1cc2c(nn1)CCN(C(=O)Cc1ccc3c(c1)CCO3)C2`, the cytotoxicity at 10 µM is 5.52%. To `CC(C(=O)Nc1cccc(Cl)c1SC(F)F)S(C)(=O)=O` (configuration not stated) belongs 0.685%; to `CCN1CCN(c2ccc(CNC(=O)c3ccccc3F)cn2)CC1`, -16.4%; to `CN(CCO)Cc1nnc(C2CCN(C(=O)c3cccnc3)CC2)n1C`, 11.4%. The value for `Cc1csc2nc3n(c(=O)c12)CCN(Cc1ccccn1)CC3` was -18.2%. To `COc1cccc(C2CCN2C(=O)c2cc(C(C)C)on2)c1` (configuration not stated) belongs -2.96%. Consider `COC(=O)c1sccc1S(=O)(=O)NCCc1ccoc1`, for which the cytotoxicity at 10 µM is 2.6%. `COCCC(Cc1cccc(Br)c1)C(=O)NCC(N)=O` (configuration not stated): the cytotoxicity at 10 µM was found to be 9.74%. The value for `O=C(NCCCN1CCOCC1)c1ccc(Cl)cc1Cl` was -3.64%; that for `CS(=O)(=O)NC1CC(=O)N(c2ccccc2Cl)C1` (configuration not stated) was -0.585%; that for `O=C(CCn1ccc2ccc(Br)cc21)NCc1ccc(C(=O)O)cc1` was 13.4%.

In the case of `CCN(CC)CCn1cc(NC2CCSCC2)cn1`, the cytotoxicity at 10 µM was determined as 2.5%.

In the case of `COc1ccc(OCc2noc(CN(C)C3CCS(=O)(=O)C3)n2)cc1` (configuration not stated), the cytotoxicity at 10 µM was 12.5%. `O=C(c1ccc2c(c1)COC2)N1CCCC(n2cncn2)C1` (configuration not stated): the cytotoxicity at 10 µM is -20.6%.
